Key:
Assay type in all cases: functional, cell-based
[1] = tested on: SMMC-7721; assay: Anticancer activity against human SMMC7721 cells assessed as reduction in cell viability incubated for 48 hrs MTT assay; conditions: SMMC-7721, 48 h
Summary of the method: (§1)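 MTT assay on human hepatocarcinoma SMMC-7721, lung carcinoma A549 and nasopharyngeal carcinoma CNE2 cells, with matrine as comparator and cisplatin as positive control. IC50 is the concentration that lowers optical density of treated cells by 50% versus untreated cells, given as the mean ± SD of three experiments.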

[2] = tested on: CNE-2; assay: Anticancer activity against human CNE2 cells assessed as reduction in cell viability incubated for 48 hrs MTT assay; conditions: CNE-2, 48 h; summary of the method: as §1
[3] = tested on: A549; assay: Anticancer activity against human A549 cells assessed as reduction in cell viability incubated for 48 hrs MTT assay; conditions: A549, 48 h; summary of the method: as §1

Row | Structure (SMILES) | IC50 [1] [µM] | IC50 [3] [µM] | IC50 [2] [µM]
1 | Cc1cc(C)cc(Cn2cccc2/C=C2\CC[C@@H]3[C@H]4CCCN5CCC[C@@H](CN3C2=O)[C@@H]45)c1 | 49.4 | > 50 | 32.1
2 | O=C1/C(=C/c2cccn2Cc2cccc(Br)c2)CC[C@@H]2[C@H]3CCCN4CCC[C@@H](CN12)[C@@H]34 | 16.2 | 13.8 | 15
3 | O=C1/C(=C/c2cn(Cc3ccccc3Cl)c3ccccc23)CC[C@@H]2[C@H]3CCCN4CCC[C@@H](CN12)[C@@H]34 | 17.6 | 18.3 | 17.4
4 | COc1ccc(Cn2cccc2/C=C2\CC[C@@H]3[C@H]4CCCN5CCC[C@@H](CN3C2=O)[C@@H]45)cc1 | 41.6 | 39.1 | 28.8
5 | CC(C)(C)c1cc(Cn2cccc2/C=C2\CC[C@@H]3[C@H]4CCCN5CCC[C@@H](CN3C2=O)[C@@H]45)cc(C(C)(C)C)c1 | > 40 | > 40 | > 40
6 | O=C1CCC[C@@H]2[C@H]3CCCN4CCC[C@@H](CN12)[C@@H]34 [MATRINE] | 6590 | 5720 | 5280
7 | O=C1/C(=C/c2cccn2Cc2ccc3ccccc3c2)CC[C@@H]2[C@H]3CCCN4CCC[C@@H](CN12)[C@@H]34 | 20.3 | 23.9 | 14.7
8 | Cc1cccc(Cn2cccc2/C=C2\CC[C@@H]3[C@H]4CCCN5CCC[C@@H](CN3C2=O)[C@@H]45)c1 | 30.7 | 44.3 | 24.5
9 | COc1ccc(Cn2ccc3c(/C=C4\CC[C@@H]5[C@H]6CCCN7CCC[C@@H](CN5C4=O)[C@@H]67)cccc32)cc1 | 28.2 | 28.4 | 15.5
10 | O=C1/C(=C/c2cn(Cc3cccc(Cl)c3)c3cc(Cl)ccc23)CC[C@@H]2[C@H]3CCCN4CCC[C@@H](CN12)[C@@H]34 | 23.7 | 26.3 | 23.7
11 | Cc1ccc(Cn2cccc2/C=C2\CC[C@@H]3[C@H]4CCCN5CCC[C@@H](CN3C2=O)[C@@H]45)cc1 | 27.9 | 24.4 | 21.9
12 | O=C1/C(=C/c2cn(Cc3ccc(Br)cc3)c3ccccc23)CC[C@@H]2[C@H]3CCCN4CCC[C@@H](CN12)[C@@H]34 | 16.8 | 18.1 | 14.7
13 | O=C1/C(=C/c2cccn2Cc2ccc(Br)cc2)CC[C@@H]2[C@H]3CCCN4CCC[C@@H](CN12)[C@@H]34 | 17.6 | 22.9 | 17.8
14 | O=C1/C(=C/c2cccn2Cc2ccc(OC(F)(F)F)cc2)CC[C@@H]2[C@H]3CCCN4CCC[C@@H](CN12)[C@@H]34 | 36.6 | 47.1 | 23.9
15 | O=C1/C(=C/c2cccn2Cc2ccc(F)cc2)CC[C@@H]2[C@H]3CCCN4CCC[C@@H](CN12)[C@@H]34 | 34 | 31.6 | 26.4
16 | O=C1/C(=C/c2ccc3c(ccn3Cc3ccc4ccccc4c3)c2)CC[C@@H]2[C@H]3CCCN4CCC[C@@H](CN12)[C@@H]34 | 27 | 30.2 | 14.3
17 | Cc1ccccc1Cn1cccc1/C=C1\CC[C@@H]2[C@H]3CCCN4CCC[C@@H](CN2C1=O)[C@@H]34 | 22.4 | 29.3 | 28.4

More lines, in order of falling IC50 [1], values ahead:

Row | IC50 [1] [µM] | IC50 [3] [µM] | Structure (SMILES) | IC50 [2] [µM]
18 | 16 | 15.8 | CC(C)(C)c1ccc(Cn2cccc2/C=C2\CC[C@@H]3[C@H]4CCCN5CCC[C@@H](CN3C2=O)[C@@H]45)cc1 | 13.8
19 | 15.5 | > 50 | COc1cc(Cn2cc(/C=C3\CC[C@@H]4[C@H]5CCCN6CCC[C@@H](CN4C3=O)[C@@H]56)c3ccccc32)cc(OC)c1OC | 20
20 | 13.8 | 15.5 | CC(C)(C)c1ccc(Cn2ccc3c(/C=C4\CC[C@@H]5[C@H]6CCCN7CCC[C@@H](CN5C4=O)[C@@H]67)cccc32)cc1 | 9.75
21 | 13.7 | 15.3 | COc1cccc(Cn2cc(/C=C3\CC[C@@H]4[C@H]5CCCN6CCC[C@@H](CN4C3=O)[C@@H]56)c3ccccc32)c1 | 9.31
22 | 12.9 | 13.1 | O=C1/C(=C/c2cccn2Cc2ccc(OCc3ccccc3)cc2)CC[C@@H]2[C@H]3CCCN4CCC[C@@H](CN12)[C@@H]34 | 10.8
23 | 12 | 12.1 | Cc1ccccc1Cn1cc(/C=C2\CC[C@@H]3[C@H]4CCCN5CCC[C@@H](CN3C2=O)[C@@H]45)c2ccccc21 | 10.8
24 | 11.9 | 13.9 | O=C1/C(=C/c2cn(Cc3ccccc3)c3ccccc23)CC[C@@H]2[C@H]3CCCN4CCC[C@@H](CN12)[C@@H]34 | 10.8
25 | 11.8 | 12.5 | COc1ccc(Cn2cc(/C=C3\CC[C@@H]4[C@H]5CCCN6CCC[C@@H](CN4C3=O)[C@@H]56)c3ccccc32)cc1OC | 11.6
26 | 11.5 | 9.04 | O=C1/C(=C/c2cn(Cc3ccc(OC(F)(F)F)cc3)c3ccc(Br)cc23)CC[C@@H]2[C@H]3CCCN4CCC[C@@H](CN12)[C@@H]34 | 6.04
27 | 11.2 | 12.1 | O=C1/C(=C/c2cn(Cc3ccc(Cl)cc3)c3ccccc23)CC[C@@H]2[C@H]3CCCN4CCC[C@@H](CN12)[C@@H]34 | 11
28 | 9.76 | 12.6 | O=C1/C(=C/c2cn(Cc3ccc(OCc4ccccc4)cc3)c3ccccc23)CC[C@@H]2[C@H]3CCCN4CCC[C@@H](CN12)[C@@H]34 | 11.7
29 | 9.73 | 5.24 | O=C1/C(=C/c2cn(Cc3ccc(OC(F)(F)F)cc3)c3ccc(Cl)cc23)CC[C@@H]2[C@H]3CCCN4CCC[C@@H](CN12)[C@@H]34 | 3.52
30 | 8.73 | 10.1 | COc1ccc2c(/C=C3\CC[C@@H]4[C@H]5CCCN6CCC[C@@H](CN4C3=O)[C@@H]56)cn(Cc3ccc(Cl)cc3)c2c1 | 6.84
31 | 8.65 | 9.74 | O=C1/C(=C/c2cn(Cc3ccc4ccccc4c3)c3ccc(Br)cc23)CC[C@@H]2[C@H]3CCCN4CCC[C@@H](CN12)[C@@H]34 | 12.5
32 | 8.52 | 9.24 | Cc1cccc(Cn2cc(/C=C3\CC[C@@H]4[C@H]5CCCN6CCC[C@@H](CN4C3=O)[C@@H]56)c3ccccc32)c1 | 7.91
33 | 8.35 | 9.13 | Cc1ccc2c(c1)c(/C=C1\CC[C@@H]3[C@H]4CCCN5CCC[C@@H](CN3C1=O)[C@@H]45)cn2Cc1cccc(Cl)c1 | 11.8
34 | 8.01 | 11.2 | COc1ccc(Cn2cc(/C=C3\CC[C@@H]4[C@H]5CCCN6CCC[C@@H](CN4C3=O)[C@@H]56)c3ccccc32)cc1 | 8.43
35 | 7.58 | 7.53 | O=C1/C(=C/c2cn(Cc3cccc(Cl)c3)c3ccccc23)CC[C@@H]2[C@H]3CCCN4CCC[C@@H](CN12)[C@@H]34 | 6.36
36 | 6.89 | 7.45 | COc1ccc2c(c1)c(/C=C1\CC[C@@H]3[C@H]4CCCN5CCC[C@@H](CN3C1=O)[C@@H]45)cn2Cc1ccc2ccccc2c1 | 6.72
37 | 6.21 | 6.33 | COc1ccc2c(c1)c(/C=C1\CC[C@@H]3[C@H]4CCCN5CCC[C@@H](CN3C1=O)[C@@H]45)cn2Cc1ccccc1Cl | 6.06
38 | 5.65 | 7.12 | COc1ccc2c(c1)c(/C=C1\CC[C@@H]3[C@H]4CCCN5CCC[C@@H](CN3C1=O)[C@@H]45)cn2Cc1ccc(Cl)cc1 | 4.65
